From paper PMC8501684 (International Journal for Parasitology: Drugs and Drug …, 2021)

How the values were obtained:
[1] = tested on: Naegleria fowleri ATCC® 30808™ trophozoites; test: In vitro activity assay; type: cell-based; conditions: for N. fowleri ATCC® 30808™ SI (CC50/IC50): selectivity index, CC50 J774A.1 / IC50 ATCC 30808
In short: (§1)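 Both strains were grown axenically at 37 °C in 2% Bactocasitone with 10% FBS, penicillin G and streptomycin. Trophozoites from a 2*10^5 cells/ml stock were seeded in duplicate with serial compound dilutions in the same medium, plus a medium-only negative control. AlamarBlue (10% of medium volume) was added for 48 h at 37 °C with slight agitation, read at 570 nm […] with a 630 nm reference. Inhibitory concentrations came from non-linear regression; experiments were done in triplicate and averaged.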

[2] = tested on: Naegleria fowleri ATCC® 30215™ trophozoites; test: In vitro activity assay; type: cell-based; conditions: for N. fowleri ATCC® 30215™ SI (CC50/IC50): selectivity index, CC50 J774A.1 / IC50 ATCC 30215
In short: as §1

[3] = Cytotoxicity assay; type: cell-based; conditions: mouse, J774A.1 murine macrophage cells
In short: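 J774A.1 macrophages were kept in DMEM with 10% FBS and 10 μg/mL gentamicin at 37 °C, 5% CO2. Cells from a 10^5 cells/ml stock got a range of compound concentrations plus AlamarBlue (10% of medium volume), with a medium-only negative control. Incubation was 24 h at 37 °C in 5% CO2, and CC50 was derived from the read-out.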

[4] = ref Tian et al., 2016; cited from earlier work
[5] = various species plasma; ref Tian et al., 2016; cited from earlier work

IC50 ([1]; Naegleria fowleri, ATCC30808, 48 h, read-out: N. fowleri ATCC® 30808™ IC50) [nM] | IC50 ([2]; Naegleria fowleri, ATCC30215, 48 h, read-out: N. fowleri ATCC® 30215™ IC50) [nM] | SMILES | N. fowleri ATCC® 30808™ SI (CC50/IC50) [1] | N. fowleri ATCC® 30215™ SI (CC50/IC50) [2] | CC50 at 24 h [3] [nM] | half-life [4] | pharmacokinetic profile [4] | tissue distribution [4] | protein binding to plasma [5]
121 ± 32 | 166 ± 26 | C[C@@H]1[C@H](O)[C@@H](C)/C=C/C=C/C=C/C=C/C=C/C=C/C=C/[C@H](O[C@@H]2O[C@H](C)[C@@H](O)[C@H](N)[C@@H]2O)C[C@@H]2O[C@](O)(C[C@@H](O)C[C@@H](O)[C@H](O)CC[C@@H](O)C[C@@H](O)CC(=O)O[C@H]1C)C[C@H](O)[C@H]2C(=O)O [Amphotericin B] | ≥1652.893 | ≥1204.819 | ≥ 200000 |  |  |  | 
 |  | CCCCC1OC(=O)c2cc(Br)ccc21 (stereo not drawn) [Br-NBP, 3-butyl-6-bromo-1(3H)-isobenzofuranone] |  |  |  | short half-life | good dose-linear pharmacokinetic profile | wide tissue distribution | different degree protein binding to various species plasma
 |  | CCCCCCCCCCCCCCCCOP(=O)([O-])OCC[N+](C)(C)C [Miltefosine] | 3.301 | 1.568 | 128000 ± 8850 |  |  |  | 
